Source: ChEMBL document CHEMBL3392956, “Evaluation of synthetic naphthalene derivatives as novel chemical chaperones that mimic 4-phenylbutyric acid” (Bioorg Med Chem Lett, 2015)
Activity calls are given as the source filed them. The rule behind the calls is not given here.

Assays:
SH-SY5Y = assay: Protection against ER stress-induced human SH-SY5Y cell damage assessed as cell viability at 0.1 mM after 48 hrs by crystal violet assay; assay type: functional, cell-based
Summary of the method: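 Human neuroblastoma SH-SY5Y cells stably expressing Pael-R–FLAG were incubated with or without compound at 0.1, 0.5 or 1.0 mM for 48 h. Viability was determined by crystal violet assay. Values are means ± SE of three independent experiments.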

[1] = Chemical chaperone activity assessed as suppression of alpha-lactalbumin-bovine serum albumin aggregation at 0.3 mM by turbidity assay; assay type: physicochemical; conditions: 300 µM
Summary of the method: (§1)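 Reduced alpha-lactalbumin (r-LA) was made by incubating LA with 5 mM dithiothreitol and 2.5 mM EDTA for 30 min at 25 °C. Aggregation was started at 37 °C by adding denatured bovine serum albumin, with DMSO vehicle or compound present. Turbidity was read as optical density at 488 nm and expressed relative to the matching controls. Values are means ± SE of four independent experiments.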

[2] = Chemical chaperone activity assessed as suppression of alpha-lactalbumin-bovine serum albumin aggregation at 3 mM by turbidity assay; assay type: physicochemical; conditions: 3000 µM; summary of the method: as §1

| Activity [1] | Activity [2] | SMILES | Activity (SH-SY5Y) |
| --- | --- | --- | --- |
| Active |  | COc1ccc(CCC(=O)O)c2ccccc12 | Active |
| Active |  | COc1ccc(CCCCC(=O)O)c2ccccc12 | Active |
| Active |  | COc1ccc2ccccc2c1CCC(=O)O | Active |
| Active |  | COc1ccc2ccccc2c1/C=C/C(=O)O | Active |
| Active |  | COc1ccc2ccccc2c1CCCCC(=O)O | Active |
| Active |  | COc1ccc2ccccc2c1CC/C=C/C(=O)O | Active |

Continued, compound first:

| SMILES | Activity [1] | Activity [2] | Activity (SH-SY5Y) |
| --- | --- | --- | --- |
| COc1ccc2cc(/C=C/C(=O)O)ccc2c1 | Active |  | Active |
| COc1ccc2cc(CC/C=C/C(=O)O)ccc2c1 | Active |  | Active |
| COc1ccc(/C=C/C(=O)O)c2ccccc12 | Active |  | Active |
| COc1ccc2cc(CCC(=O)O)ccc2c1 | Active |  | Active |
| O=C(O)CCCc1ccccc1 |  | Active | Active |
| COc1ccc2cc(CCCCC(=O)O)ccc2c1 | Active |  | Active |
